System: Fibroblast
Experiment: Multiplex assay against human fibroblast
Format: toxicity, cell-based
How it was run: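 Live cells were stained at seeding with Hoechst33342, BioTracker Green Microtubule Cytoskeleton Dye, MitoTracker Red and Annexin V Alexa Fluor 680. Following compound addition, they were imaged on a CQ1 microscope at 37°C and 5% CO2 and gated by CellPathfinder machine learning into Hoechst high-intensity objects or normal cells, with normal cells split into healthy, pyknosed or fragmented nuclei and pyknosed cells into mitotic or apoptotic. Tubulin, mitochondrial-mass and membrane-permeability phenotypes are per cents of healthy-nucleus cells.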

[1] = 12 h, 1 µM, compound concentration 1 uM, replicate 1
[2] = 12 h, 1 µM, compound concentration 1 uM, replicate 2
[3] = 12 h, 10 µM, compound concentration 10 uM, replicate 1
[4] = 12 h, 10 µM, compound concentration 10 uM, replicate 2
[5] = 24 h, 1 µM, compound concentration 1 uM, replicate 1
[6] = 24 h, 1 µM, compound concentration 1 uM, replicate 2
[7] = 24 h, 10 µM, compound concentration 10 uM, replicate 1
[8] = 24 h, 10 µM, compound concentration 10 uM, replicate 2
[9] = 48 h, 1 µM, compound concentration 1 uM, replicate 1
[10] = 48 h, 1 µM, compound concentration 1 uM, replicate 2
[11] = 48 h, 10 µM, compound concentration 10 uM, replicate 1
[12] = 48 h, 10 µM, compound concentration 10 uM, replicate 2

CN[C@@H](C)C(=O)N[C@H](C(=O)N1CCC[C@H]1C(=O)Nc1snnc1-c1ccccc1)C1CCCCC1 [GDC-0152]
Population Apoptotic (%) [1]: 70% | Population Fragmented Nuclei (%) [1]: 14% | Population Healthy Nuclei (%) [1]: 68% | Population Hoechst High Intensity Objects (%) [1]: 4% | Population Membrane Permeable-Phenotype (%) [1]: 1% | Population Mitochondria Different-Phenotype (%) [1]: 6% | Population Mitotic Cells (%) [1]: 30% | Population Normal (%) [1]: 95% | Population Pyknosed Nuclei (%) [1]: 16% | Population Tubulin-Different-Phenotype (%) [1]: 38% | Total Cell Count [1]: 127 | Population Apoptotic (%) [2]: 33% | Population Fragmented Nuclei (%) [2]: 16% | Population Healthy Nuclei (%) [2]: 56% | Population Hoechst High Intensity Objects (%) [2]: 6% | Population Membrane Permeable-Phenotype (%) [2]: 6% | Population Mitochondria Different-Phenotype (%) [2]: 9% | Population Mitotic Cells (%) [2]: 66% | Population Normal (%) [2]: 93% | Population Pyknosed Nuclei (%) [2]: 26% | Population Tubulin-Different-Phenotype (%) [2]: 62% | Total Cell Count [2]: 121 | Population Apoptotic (%) [3]: 38% | Population Fragmented Nuclei (%) [3]: 17% | Population Healthy Nuclei (%) [3]: 59% | Population Hoechst High Intensity Objects (%) [3]: 6% | Population Membrane Permeable-Phenotype (%) [3]: 0% | Population Mitochondria Different-Phenotype (%) [3]: 13% | Population Mitotic Cells (%) [3]: 61% | Population Normal (%) [3]: 93% | Population Pyknosed Nuclei (%) [3]: 22% | Population Tubulin-Different-Phenotype (%) [3]: 80% | Total Cell Count [3]: 144 | Population Apoptotic (%) [4]: 24% | Population Fragmented Nuclei (%) [4]: 26% | Population Healthy Nuclei (%) [4]: 34% | Population Hoechst High Intensity Objects (%) [4]: 10% | Population Mitochondria Different-Phenotype (%) [4]: 10% | Population Mitotic Cells (%) [4]: 75% | Population Normal (%) [4]: 90% | Population Pyknosed Nuclei (%) [4]: 39% | Population Tubulin-Different-Phenotype (%) [4]: 65% | Total Cell Count [4]: 150 | Population Apoptotic (%) [5]: 60% | Population Fragmented Nuclei (%) [5]: 20% | Population Healthy Nuclei (%) [5]: 63% | Population Hoechst High Intensity Objects (%) [5]: 2% | Population Membrane Permeable-Phenotype (%) [5]: 1% | Population Mitochondria Different-Phenotype (%) [5]: 1% | Population Mitotic Cells (%) [5]: 40% | Population Normal (%) [5]: 97% | Population Pyknosed Nuclei (%) [5]: 16% | Population Tubulin-Different-Phenotype (%) [5]: 30% | Total Cell Count [5]: 123 | Population Apoptotic (%) [6]: 37% | Population Fragmented Nuclei (%) [6]: 22% | Population Healthy Nuclei (%) [6]: 55% | Population Hoechst High Intensity Objects (%) [6]: 9% | Population Membrane Permeable-Phenotype (%) [6]: 2% | Population Mitochondria Different-Phenotype (%) [6]: 11% | Population Mitotic Cells (%) [6]: 62% | Population Normal (%) [6]: 90% | Population Pyknosed Nuclei (%) [6]: 22% | Population Tubulin-Different-Phenotype (%) [6]: 61% | Total Cell Count [6]: 133 | Population Apoptotic (%) [7]: 67% | Population Fragmented Nuclei (%) [7]: 14% | Population Healthy Nuclei (%) [7]: 58% | Population Hoechst High Intensity Objects (%) [7]: 5% | Population Membrane Permeable-Phenotype (%) [7]: 0% | Population Mitochondria Different-Phenotype (%) [7]: 21% | Population Mitotic Cells (%) [7]: 32% | Population Normal (%) [7]: 94% | Population Pyknosed Nuclei (%) [7]: 26% | Population Tubulin-Different-Phenotype (%) [7]: 83% | Total Cell Count [7]: 135 | Population Apoptotic (%) [8]: 41% | Population Fragmented Nuclei (%) [8]: 33% | Population Healthy Nuclei (%) [8]: 34% | Population Hoechst High Intensity Objects (%) [8]: 8% | Population Membrane Permeable-Phenotype (%) [8]: 16% | Population Mitochondria Different-Phenotype (%) [8]: 22% | Population Mitotic Cells (%) [8]: 58% | Population Normal (%) [8]: 91% | Population Pyknosed Nuclei (%) [8]: 31% | Population Tubulin-Different-Phenotype (%) [8]: 68% | Total Cell Count [8]: 157 | Population Apoptotic (%) [9]: 47% | Population Fragmented Nuclei (%) [9]: 23% | Population Healthy Nuclei (%) [9]: 60% | Population Hoechst High Intensity Objects (%) [9]: 1% | Population Membrane Permeable-Phenotype (%) [9]: 0% | Population Mitochondria Different-Phenotype (%) [9]: 1% | Population Mitotic Cells (%) [9]: 52% | Population Normal (%) [9]: 98% | Population Pyknosed Nuclei (%) [9]: 16% | Population Tubulin-Different-Phenotype (%) [9]: 48% | Total Cell Count [9]: 132 | Population Apoptotic (%) [10]: 57% | Population Fragmented Nuclei (%) [10]: 38% | Population Healthy Nuclei (%) [10]: 44% | Population Hoechst High Intensity Objects (%) [10]: 5% | Population Membrane Permeable-Phenotype (%) [10]: 2% | Population Mitochondria Different-Phenotype (%) [10]: 14% | Population Mitotic Cells (%) [10]: 42% | Population Normal (%) [10]: 94% | Population Pyknosed Nuclei (%) [10]: 17% | Population Tubulin-Different-Phenotype (%) [10]: 67% | Total Cell Count [10]: 159 | Population Apoptotic (%) [11]: 76% | Population Fragmented Nuclei (%) [11]: 23% | Population Healthy Nuclei (%) [11]: 45% | Population Hoechst High Intensity Objects (%) [11]: 6% | Population Membrane Permeable-Phenotype (%) [11]: 0% | Population Mitochondria Different-Phenotype (%) [11]: 22% | Population Mitotic Cells (%) [11]: 23% | Population Normal (%) [11]: 93% | Population Pyknosed Nuclei (%) [11]: 31% | Population Tubulin-Different-Phenotype (%) [11]: 81% | Total Cell Count [11]: 145 | Population Apoptotic (%) [12]: 44% | Population Fragmented Nuclei (%) [12]: 39% | Population Healthy Nuclei (%) [12]: 42% | Population Membrane Permeable-Phenotype (%) [12]: 19% | Population Mitochondria Different-Phenotype (%) [12]: 17% | Population Mitotic Cells (%) [12]: 55% | Population Pyknosed Nuclei (%) [12]: 18% | Population Tubulin-Different-Phenotype (%) [12]: 88% | Total Cell Count [12]: 159
